# Measured values as given in paper PMC5064183 (Annals of Dermatology, 2016).
# Assays:
# [1] = test system: Melan-a mouse melanocytes; test: Melanin content assay in Melan-a cells; format: cell-based; settings: αMSH (10 nM) induced Melan-a cells (Fig. 6B)
# Outline: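 Immortal non-tumorigenic mouse melanocytes kept in RPMI 1640 with 10% FBS, 1% penicillin/streptomycin and 200 nM TPA at 37℃, 10% CO2, subcultured every 4th day. Melanin content measured under αMSH (10 nM) stimulation and expressed as % of untreated control alongside MTT viability. Mean±SD; unpaired t-test.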
# [2] = test system: B16F10 mouse melanoma cells; test: Melanin content assay in B16F10 cells; format: cell-based; settings: αMSH (10 nM) induced B16F10 melanoma cells (Fig. 6A)
# Outline: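 B16F10 cells grown in DMEM with 10% FBS and 1% penicillin/streptomycin at 37℃, 5% CO2, under αMSH (10 nM) stimulation. Seeded in 12-well plates for 24 h, refed and held 48 h in triplicate cultures, then trypsinised. Washed twice in PBS, lysed in 1 N NaOH/10% DMSO at 80℃ for 1 h; absorbance 405 nm versus untreated cells. Mean±SD; unpaired t-test.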
# [3] = test system: Mushroom tyrosinase (EC 1.14.18.1); test: In vitro mushroom tyrosinase assay; format: biochemical
# Outline: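 Mushroom tyrosinase (EC 1.14.18.1), enzyme stock 1,100 units/ml (0.516 mg/ml) in 0.1 M phosphate buffer, mixed with phosphate buffer, test compound or reference inhibitor, and 5 mM L-dopa solution. Incubated 10 min at 37℃; dopachrome read at 475 nm. % inhibition = (ΔAcontrol−ΔAsample)/ΔAcontrol×100; IC50 = concentration giving 50% inhibition. Triplicate wells; experiments run at least three times; mean±SD, unpaired t-test.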
"dose dependence of mushroom tyrosinase inhibition ([3]; 5, 10, 20, 40, and 80 µM (Fig. 4, 5))","maximum inhibitory effect of tyrosinase activity ([3]; in vitro tyrosinase screening, as restated in the discussion) [%]",Compound,effect on melanin content (in words) [1],effect on melanin content (in words) [2]
–,–,"OC[C@H]1O[C@@H](Oc2ccc(O)cc2)[C@H](O)[C@@H](O)[C@@H]1O [Arbutin, hydroquinone-beta-D-glucopyranoside]",inhibited melanin content,inhibited melanin content
dose-dependent inhibition,84,KA-CDPGYIGSR [KA-CR9],–,–
